Activity calls are given as the source filed them. The calls are words filed in the database; no cut-off is given here.
Key:
CCRF-CEM [1] = experiment: Cytotoxicity against human CCRF-CEM cells after 72 hrs by XTT assay; assay type: functional, cell-based
Method in brief: (§1)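 CCRF-CEM and its Taxol- and vinblastine-resistant sublines were incubated 72 h, then given phenazine methosulfate-XTT for 6 h at 37 °C. Absorbance was read at 450 and 630 nm. IC50 came from median-effect analysis of dose-effect data at six or seven concentrations.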

CCRF-CEM [2] = experiment: Cytotoxicity against human taxol-resistant CCRF-CEM cells after 72 hrs by XTT assay; assay type: functional, cell-based; method in brief: as §1
CCRF-CEM [3] = experiment: Cytotoxicity against human vinblastine-resistant CCRF-CEM cells after 72 hrs by XTT assay; assay type: functional, cell-based; method in brief: as §1
MX1 = experiment: Cytotoxicity against human MX1 cells after 72 hrs by SRB assay; assay type: functional, cell-based; details: MX1, 72 h
Method in brief: (§2)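 MX-1 and HCT-116 solid tumor cells were exposed 72 h, with growth read by SRB staining on a microplate spectrophotometer. IC50 came from median-effect analysis of dose-effect data at six or seven concentrations.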

HCT-116 = experiment: Cytotoxicity against human HCT116 cells after 72 hrs by SRB assay; assay type: functional, cell-based; details: HCT-116, 72 h; method in brief: as §2
CCRF-CEM [4] = experiment: Ratio of IC50 for human taxol-resistant CCRF-CEM cells to IC50 for human CCRF-CEM cells; assay type: functional
CCRF-CEM [5] = experiment: Ratio of IC50 for human vinblastine-resistant CCRF-CEM cells to IC50 for human CCRF-CEM cells; assay type: functional
[6] = Cytotoxicity against human H1299 cells after 72 hrs by Alamar blue assay; assay type: functional, cell-based; details: NCI-H1299, 72 h
Method in brief: (§3)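 H1299 and PC3 cells were exposed 72 h, then given Alamar blue for 6 h at 37 °C. Absorbance was read at 570 and 600 nm. IC50 came from median-effect analysis of dose-effect data at six or seven concentrations.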

PC-3 = experiment: Cytotoxicity against human PC3 cells after 72 hrs by Alamar blue assay; assay type: functional, cell-based; details: PC-3, 72 h; method in brief: as §3
Nucleic Acid [7] = experiment: Induction of pEGFP-N1 plasmid DNA interstrand cross-linking at 1 to 5 uM by alkaline agarose gel shift assay; assay type: nucleic-acid assay
Nucleic Acid [8] = experiment: Induction of pEGFP-N1 plasmid DNA interstrand cross-linking at 1 to 20 uM by alkaline agarose gel shift assay; assay type: nucleic-acid assay
Method in brief: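 pEGFP-N1 plasmid DNA (1500 ng) was incubated with compound (1, 10, 20 μM) in 3 mM NaCl/1 mM sodium phosphate pH 7.4/1 mM EDTA for 2 h at 37 °C. It was then BamHI-linearized, ethanol-precipitated and denatured in 0.5 N NaOH-10 mM EDTA. Samples were run on a 0.8% alkaline agarose gel at 4 °C, 18 V for 22 h, stained with ethidium bromide.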

## O=C(Nc1ccc(N(CCCl)CCCl)cc1)Nc1ccc2ncnc(Nc3ccc(Oc4ccccc4)cc3)c2c1
CCRF-CEM [1]
  IC50: 4.77 µM
CCRF-CEM [2]
  IC50: 7.99 µM
CCRF-CEM [3]
  IC50: 10.9 µM
MX1
  IC50: 8.47 µM
HCT-116
  IC50: 12.4 µM
CCRF-CEM [4]
  Ratio IC50: 1.67
CCRF-CEM [5]
  Ratio IC50: 2.28

## O=C(Nc1ccc(N(CCCl)CCCl)cc1)Nc1ccc2ncnc(Nc3cccc(Br)c3)c2c1
CCRF-CEM [1]
  IC50: 0.95 µM
CCRF-CEM [2]
  IC50: 4.58 µM
CCRF-CEM [3]
  IC50: 2.62 µM
MX1
  IC50: 6.92 µM
HCT-116
  IC50: 2.17 µM
[6]
  IC50: 8.04 µM
PC-3
  IC50: 10.1 µM
CCRF-CEM [4]
  Ratio IC50: 4.82
CCRF-CEM [5]
  Ratio IC50: 2.76

## O=C(Nc1ccc(N(CCCl)CCCl)cc1)Nc1ccc2ncnc(Nc3ccc(Br)cc3)c2c1
CCRF-CEM [1]
  IC50: 4.64 µM
CCRF-CEM [2]
  IC50: 8.79 µM
CCRF-CEM [3]
  IC50: 7.88 µM
MX1
  IC50: 6.71 µM
HCT-116
  IC50: 7.79 µM
CCRF-CEM [4]
  Ratio IC50: 1.89
CCRF-CEM [5]
  Ratio IC50: 1.7

## COc1cc(Nc2ncnc3ccc(NC(=O)Nc4ccc(N(CCCl)CCCl)cc4)cc23)cc(OC)c1OC
CCRF-CEM [1]
  IC50: 0.38 µM
CCRF-CEM [2]
  IC50: 12.3 µM
CCRF-CEM [3]
  IC50: 24.5 µM
MX1
  IC50: 4.02 µM
HCT-116
  IC50: 2.24 µM
[6]
  IC50: 10.3 µM
PC-3
  IC50: 11 µM
CCRF-CEM [4]
  Ratio IC50: 32.42
CCRF-CEM [5]
  Ratio IC50: 64.5

## O=C(Nc1ccc(N(CCCl)CCCl)cc1)Nc1ccc2ncnc(Nc3cccc(C(F)(F)F)c3)c2c1
CCRF-CEM [1]
  IC50: 3.97 µM
CCRF-CEM [2]
  IC50: 4.57 µM
CCRF-CEM [3]
  IC50: 4.68 µM
MX1
  IC50: 5.3 µM
HCT-116
  IC50: 5.97 µM
CCRF-CEM [4]
  Ratio IC50: 1.15
CCRF-CEM [5]
  Ratio IC50: 1.17

## O=C(Nc1ccc(N(CCCl)CCCl)cc1)Nc1ccc2ncnc(Nc3ccc(Cl)c(C(F)(F)F)c3)c2c1
CCRF-CEM [1]
  IC50: 4.77 µM
CCRF-CEM [2]
  IC50: 5.36 µM
CCRF-CEM [3]
  IC50: 5.28 µM
MX1
  IC50: 7.44 µM
HCT-116
  IC50: 5.34 µM
CCRF-CEM [4]
  Ratio IC50: 1.12
CCRF-CEM [5]
  Ratio IC50: 1.11

## N[C@@H](Cc1ccc(N(CCCl)CCCl)cc1)C(=O)O
Nucleic Acid [7]
  Activity: Active

## O=C(Nc1ccc(N(CCCl)CCCl)cc1)Nc1ccc2ncnc(Nc3ccc(F)c(Br)c3)c2c1
CCRF-CEM [1]
  IC50: 2.68 µM
CCRF-CEM [2]
  IC50: 4.4 µM
CCRF-CEM [3]
  IC50: 4.74 µM
MX1
  IC50: 7.1 µM
HCT-116
  IC50: 5.99 µM
CCRF-CEM [4]
  Ratio IC50: 1.64
CCRF-CEM [5]
  Ratio IC50: 1.77

## CC(=O)O[C@H]1C(=O)[C@@]2(C)[C@H]([C@H](OC(=O)c3ccccc3)[C@]3(O)C[C@H](OC(=O)[C@H](O)[C@@H](NC(=O)c4ccccc4)c4ccccc4)C(C)=C1C3(C)C)[C@]1(OC(C)=O)CO[C@@H]1C[C@@H]2O [PACLITAXEL]
CCRF-CEM [4]
  Ratio IC50: 143
CCRF-CEM [5]
  Ratio IC50: 423

## COc1ccc(Nc2ncnc3ccc(NC(=O)Nc4ccc(N(CCCl)CCCl)cc4)cc23)cc1Cl
CCRF-CEM [1]
  IC50: 0.8 µM
CCRF-CEM [2]
  IC50: 3.34 µM
CCRF-CEM [3]
  IC50: 3.75 µM
MX1
  IC50: 5.51 µM
HCT-116
  IC50: 5.27 µM
[6]
  IC50: 6.94 µM
PC-3
  IC50: 8.02 µM
Nucleic Acid [8]
  Activity: Active
CCRF-CEM [4]
  Ratio IC50: 4.17
CCRF-CEM [5]
  Ratio IC50: 4.68

## O=C(Nc1ccc(N(CCCl)CCCl)cc1)Nc1ccc2ncnc(Nc3ccc(Cl)c(Cl)c3)c2c1
CCRF-CEM [1]
  IC50: 2.6 µM
CCRF-CEM [2]
  IC50: 5.61 µM
CCRF-CEM [3]
  IC50: 6.75 µM
MX1
  IC50: 6.45 µM
HCT-116
  IC50: 2.79 µM
CCRF-CEM [4]
  Ratio IC50: 2.16
CCRF-CEM [5]
  Ratio IC50: 2.6

## O=C(Nc1ccc(N(CCCl)CCCl)cc1)Nc1ccc2ncnc(Nc3cccc(F)c3)c2c1
CCRF-CEM [1]
  IC50: 2.51 µM
CCRF-CEM [2]
  IC50: 3.46 µM
CCRF-CEM [3]
  IC50: 4.28 µM
MX1
  IC50: 10.1 µM
HCT-116
  IC50: 9.62 µM
CCRF-CEM [4]
  Ratio IC50: 1.38
CCRF-CEM [5]
  Ratio IC50: 1.7

## C#Cc1cccc(Nc2ncnc3ccc(NC(=O)Nc4ccc(N(CCCl)CCCl)cc4)cc23)c1
CCRF-CEM [1]
  IC50: 0.5 µM
CCRF-CEM [2]
  IC50: 2.29 µM
CCRF-CEM [3]
  IC50: 2.33 µM
MX1
  IC50: 6.27 µM
HCT-116
  IC50: 3.47 µM
CCRF-CEM [4]
  Ratio IC50: 4.58
CCRF-CEM [5]
  Ratio IC50: 4.66

## COc1cccc(Nc2ncnc3ccc(NC(=O)Nc4ccc(N(CCCl)CCCl)cc4)cc23)c1
CCRF-CEM [1]
  IC50: 1.32 µM
CCRF-CEM [2]
  IC50: 3.58 µM
CCRF-CEM [3]
  IC50: 3.38 µM
MX1
  IC50: 2.59 µM
HCT-116
  IC50: 2.44 µM
[6]
  IC50: 8.79 µM
PC-3
  IC50: 9.44 µM
CCRF-CEM [4]
  Ratio IC50: 2.71
CCRF-CEM [5]
  Ratio IC50: 2.56

## O=C(Nc1ccc(N(CCCl)CCCl)cc1)Nc1ccc2ncnc(Nc3ccc(OCc4ccccn4)c(Cl)c3)c2c1
CCRF-CEM [1]
  IC50: 1.41 µM
CCRF-CEM [2]
  IC50: 4.58 µM
CCRF-CEM [3]
  IC50: 2.65 µM
MX1
  IC50: 4.62 µM
HCT-116
  IC50: 2.22 µM
CCRF-CEM [4]
  Ratio IC50: 3.24
CCRF-CEM [5]
  Ratio IC50: 1.88

## O=C(Nc1ccc(N(CCCl)CCCl)cc1)Nc1ccc2ncnc(Nc3ccc(F)cc3)c2c1
CCRF-CEM [1]
  IC50: 0.74 µM
CCRF-CEM [2]
  IC50: 3.16 µM
CCRF-CEM [3]
  IC50: 1.24 µM
MX1
  IC50: 3.43 µM
HCT-116
  IC50: 3.18 µM
[6]
  IC50: 11.6 µM
PC-3
  IC50: 8.24 µM
Nucleic Acid [8]
  Activity: Active
CCRF-CEM [4]
  Ratio IC50: 4.27
CCRF-CEM [5]
  Ratio IC50: 1.67

## CC[C@]1(O)C[C@@H]2CN(CCc3c([nH]c4ccccc34)[C@@](C(=O)OC)(c3cc4c(cc3OC)N(C)[C@H]3[C@@](O)(C(=O)OC)[C@H](OC(C)=O)[C@]5(CC)C=CCN6CC[C@]43[C@@H]65)C2)C1 [VINBLASTINE]
CCRF-CEM [4]
  Ratio IC50: 106.2
CCRF-CEM [5]
  Ratio IC50: 679.5

From ChEMBL document CHEMBL1795344, “Design, synthesis and antitumor evaluation of phenyl N-mustard-quinazoline conjugates” (Bioorg Med Chem, 2011)
